A short description of data set [1]: Antiproliferative activity against human HepG2 cells assessed as reduction in cell viability by MTT assay. It is filed as functional, cell-based. On the technique in general: Tetrazolium assays rely on reduction of a dye to a coloured formazan, in cell work by metabolically active cells.
The nature of data set [2]: Antiproliferative activity against human K562 cells assessed as reduction in cell viability by MTT assay. It is filed as functional, cell-based.
Data set [3] is described as follows: Antiproliferative activity against human HMLE cells assessed as reduction in cell viability by MTT assay. It is filed as functional, cell-based.
For data set [4], the system named is HepG2. In words: Reduction in lysosomal acidification in human HepG2 cells at 50 uM after 6 hrs by DAPI/lyso tracker red-double staining based confocal microscopic analysis relative to control. It is filed as functional, cell-based. The essentials:
(§1)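 HepG2 cells were incubated at 5 μM (test agent) or 50 μM (chloroquine) for 6 h, then stained with LysoTracker Red. Nuclei were stained with DAPI and cells imaged by confocal microscopy (×63). LysoTracker Red signal was quantified per cell against untreated control.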

A short description of data set [5]: Cytotoxicity against human HepG2 cells assessed as reduction in cell viability at 50 uM by MTT assay. It is filed as functional. Summed up: (§2)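 HepG2 cells were exposed to test agent at 5 μM or chloroquine at 50 μM for the indicated times. Viability was measured by MTT assay.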
Data set [6] is described as follows: Cmax in Sprague-Dawley rat at 25 mg/kg, po measured up to 24 hrs. It is filed as ADME, organism-based. Further details: dose 25 mg/kg, route oral. The note with it: in vivo. The essentials:
(§3)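 Adult male Sprague-Dawley rats were given a single oral dose of 25 mg/kg. Nine blood samples (0.3 mL) were taken over 24 h. n = 3.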

A short description of data set [7]: AUCt in Sprague-Dawley rat at 25 mg/kg, po measured up to 24 hrs. The note with it: in vivo. Also noted: time < 24 hr, dose 25 mg/kg, route oral. It is filed as ADME, organism-based. The essentials: as §3
Data set [8] is described as follows: MRT in Sprague-Dawley rat at 25 mg/kg, po measured up to 24 hrs. It is filed as ADME, organism-based. Particulars: in vivo. Summed up: as §3
Data set [9] in a line: Tmax in Sprague-Dawley rat at 25 mg/kg, po measured up to 24 hrs. It is filed as ADME, organism-based. Particulars: in vivo. Summed up:
as §3

The nature of data set [10]: AUC (0 to infinity) in Sprague-Dawley rat at 25 mg/kg, po measured up to 24 hrs. It is filed as ADME, organism-based. Further details: dose 25 mg/kg, route oral, time infinity. Particulars: in vivo. The essentials:
as §3

Data set [11] is described as follows: Half life in Sprague-Dawley rat at 25 mg/kg, po measured up to 24 hrs. It is filed as ADME, organism-based. The note with it: in vivo. Summed up: as §3
The test system of data set [12] is A549. Nature of the data set: Blockade of autophagic flux in human A549 cells assessed as increase in LC3-2 level at 5 uM after 8 hrs in presence of rapamycin by Western blot analysis. It is filed as functional, cell-based. Summed up:
(§4)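 A549 and HepG2 cells were pretreated with chloroquine (10 μM) or rapamycin (200 nM) for 2 h. Compound was then added at 5 μM for 8 h. LC3 turnover (LC3-II) was detected by Western blot.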
For orientation: Immunoblotting shows a protein as a band on a membrane.

Data set [13] concerns HepG2. In words: Reduction in lysosomal acidification in human HepG2 cells at 5 uM after 6 hrs by DAPI/lyso tracker red-double staining based confocal microscopic analysis relative to control. It is filed as functional, cell-based. Summed up:
as §1

For data set [14], the system named is HepG2. Nature of the data set: Blockade of autophagic flux in human HepG2 cells assessed as increase in LC3-2 level at 5 uM after 8 hrs in presence of chloroquine by Western blot analysis. It is filed as functional, cell-based. The essentials:
as §4

Data set [15] has as its system A549. In words: Blockade of autophagic flux in human A549 cells assessed as increase in LC3-2 level at 5 uM after 8 hrs in presence of chloroquine by Western blot analysis. It is filed as functional, cell-based. Summed up: as §4
Data set [16] deals with HepG2. In words: Blockade of autophagic flux in human HepG2 cells assessed as increase in LC3-2 level at 5 uM after 8 hrs in presence of rapamycin by Western blot analysis. It is filed as functional, cell-based. The essentials: as §4
Data set [17] has as its system HepG2. Nature of the data set: Blockade of autophagic flux in human HepG2 cells transfected with mCherry-EGFP-LC3 assessed as punctate dot formation at 5 uM after 6 hrs by DAPI staining-based confocal microscopic analysis. It is filed as functional, cell-based. Summed up: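 HepG2 cells were transfected with an mCherry-EGFP-LC3 tandem plasmid and treated at 5 μM for 6 h (CQ 50 μM alongside). Imaging was by confocal microscopy with DAPI-stained nuclei. GFP/mCherry double-positive and mCherry single-positive puncta per cell were counted in ≥100 cells per count. Data are the mean of three independent experiments ± SD.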

Data set [18] concerns A549. In words: Induction of autophagosome accumulation in human A549 cells transfected with EGFP-LC3 assessed as punctate dot formation at 5 uM after 6 hrs by fluorescent microscopic analysis relative to control. It is filed as functional, cell-based.
Data set [19] is described as follows: Cytotoxicity against human HepG2 cells assessed as reduction in cell viability at 5 uM by MTT assay. It is filed as functional. The essentials: as §2
Data set [20] relates to HepG2. In words: Induction of autophagosome accumulation in human HepG2 cells transfected with EGFP-LC3 assessed as punctate dot formation at 5 uM after 6 hrs by fluorescent microscopic analysis relative to control. It is filed as functional, cell-based. The essentials:
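HepG2 cells were transfected with an EGFP-LC3 plasmid, then exposed 24 h later to 5 μM or left untreated for 6 h. Cells were imaged by fluorescence microscopy, and EGFP-LC3 puncta per cell were counted in at least 100 cells per group.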

Calls of active or inactive are those of the source. The rule behind the calls is not given here. Some results are limits rather than exact numbers.

Turning to `COc1cc(NCCCC[C@@H]2[C@H]3CCCN4CCC[C@H](CN2Cc2ccc(Cl)cc2)[C@@H]34)cc(OC)c1OC`, in data set [1], the half-inhibitory concentration (IC50) (as a rule, the concentration at which inhibition is half-maximal) came to 6.4 µM.

As for `CC[C@@]1(O)C(=O)OCc2c1cc1n(c2=O)Cc2cc3c(CN(C)C)c(O)ccc3nc2-1` [TOPOTECAN], the results for the IC50 in data set [2] and in data set [3] were 1.15 µM and 0.75 µM, respectively.

On to `CCN(CC)CCCC(C)Nc1ccnc2cc(Cl)ccc12` (configuration not stated) [CHLOROQUINE], for which the outcome with HepG2 [4] was Active. For the same compound, in data set [5], the Activity is reported as 50%.

On to `OCCCC[C@@H]1[C@H]2CCCN3CCC[C@H](CN1Cc1ccc(Cl)cc1)[C@@H]23`, for which the IC50 in data set [1] turned out to be 9.3 µM.

For `O=S(=O)(c1ccc(Cl)cc1)N1C[C@H]2CCCN3CCC[C@@H]([C@H]23)[C@H]1CCCCNCc1cccc2c1OCO2`, the IC50 in data set [1] is 3.8 µM.

For the compound `Clc1ccc(CN2C[C@H]3CCCN4CCC[C@@H]([C@H]34)[C@H]2CCCCNCc2cccc3c2OCO3)cc1`, the Cmax (commonly the maximum level reached in the sampled fluid or tissue) in data set [6] was 2700 nM. For the same compound, the AUC(0-t) (in general, the area under the concentration-time curve up to a stated or last time point) at 24 h in data set [7] was 5.7 µM·h. Also, the MRT – broadly, a mean duration of stay, worked out from the concentration-time curve – in data set [8] was 9.1 h. The values for the IC50 in data set [1], in data set [2] and in data set [3] were 2.6 µM, 1.14 µM and 0.64 µM, respectively. Besides, the Tmax – broadly, the time at which the peak concentration occurs – in [9] is 1.2 h. In [10], the total exposure AUC(0-inf) (in general, the area under the concentration-time curve extrapolated to infinity) is 6.8 µM·h. The half-life (in general, the time in which the quantity being followed falls by half) in [11] was 11.2 h.

On to `O=C(c1ccc(Cl)cc1)N1C[C@H]2CCCN3CCC[C@@H]([C@H]23)[C@H]1CCCCNCCc1cccc2c1OCO2`, for which, in data set [1], the IC50 is over 20 µM.

The compound `COc1cc(CNCCCC[C@@H]2[C@H]3CCCN4CCC[C@H](CN2Cc2ccc(Cl)cc2)[C@@H]34)cc(OC)c1OC` yielded a Cmax in data set [6] of 4900 nM. Further, the result in the data set on A549 [12], with HepG2 [13], in the data set on HepG2 [14], with A549 [15], with HepG2 [16] and in the data set on HepG2 [17] was Active. For the same compound, the outcome with A549 [18] and in the data set on HepG2 [20] was Active. In addition, the AUC(0-t) at 24 h in [7] was 10.8 µM·h. The compound further registered an MRT in data set [8] of 11.6 h. Further, the values for the IC50 in data set [1], in data set [2] and in data set [3] were 1.7 µM, 1.03 µM and 0.55 µM, respectively. Also, in data set [9], the Tmax is 1.6 h. Also, the AUC(0-inf) in [10] amounted to 13.3 µM·h. In data set [11], the half-life was 13 h. The Activity in data set [19] was found to be 50%.

Turning to `COC(=O)CCC[C@@H]1[C@H]2CCCN3CCC[C@H](CN1C(=O)NCCCl)[C@@H]23`, the IC50 in data set [1] was over 50 µM.

`Clc1ccc(CN2C[C@H]3CCCN4CCC[C@@H]([C@H]34)[C@H]2CCCCNc2cccc3c2OCO3)cc1`: the IC50 in [1] is 10.6 µM.

For `O=S(=O)(c1ccc(Cl)cc1)N1C[C@H]2CCCN3CCC[C@@H]([C@H]23)[C@H]1CCCCO`, the IC50 in data set [1] was 28.8 µM.

As to `COC(=O)CCC[C@@H]1[C@H]2CCCN3CCC[C@H](CN1C(=O)N(CCCl)N=O)[C@@H]23`, the IC50 in [1] is 38.3 µM.

Turning to `O=C(c1ccc(Cl)cc1)N1C[C@H]2CCCN3CCC[C@@H]([C@H]23)[C@H]1CCCCNCc1cccc2c1OCO2`, the IC50 in [1] was 16.5 µM.

Take `O=S(=O)(c1ccc(Cl)cc1)N1C[C@H]2CCCN3CCC[C@@H]([C@H]23)[C@H]1CCCCNCCc1cccc2c1OCO2`: in [1], the IC50 worked out at 5.5 µM.

For `COC(=O)CCC[C@@H]1[C@H]2CCCN3CCC[C@H](CN1S(=O)(=O)c1ccc(Cl)cc1)[C@@H]23`, in data set [1], the IC50 amounted to 15.8 µM.

Consider `COc1cc(NCCCC[C@@H]2[C@H]3CCCN4CCC[C@H](CN2S(=O)(=O)c2ccc(Cl)cc2)[C@@H]34)cc(OC)c1OC`, for which, in data set [1], the half-inhibitory concentration (IC50) worked out at 7.9 µM.

`CC(C)(C)C(=O)N1C[C@H]2CCCN3CCC[C@@H]([C@H]23)[C@H]1CCCCO`: the IC50 in data set [1] was over 50 µM.

For the compound `COC(=O)CCC[C@@H]1[C@H]2CCCN3CCC[C@H](CN1C(=O)c1ccc(Cl)cc1)[C@@H]23`, the IC50 in data set [1] was over 50 µM.

On to `O=C(c1ccc(Cl)cc1)N1C[C@H]2CCCN3CCC[C@@H]([C@H]23)[C@H]1CCCCO`, for which the IC50 in data set [1] is over 50 µM.

Turning to `Clc1ccc(CN2C[C@H]3CCCN4CCC[C@@H]([C@H]34)[C@H]2CCCCNCCc2cccc3c2OCO3)cc1`, in data set [6], the Cmax worked out at 2900 nM. The same compound returned an AUC(0-t) at 24 h in data set [7] of 6.1 µM·h. In [8], this compound had an MRT of 10.8 h. Also, the IC50 in data set [1] is 2.6 µM; in [2], 1.09 µM; in data set [3], 0.68 µM. Further, the Tmax in data set [9] worked out at 1.8 h. For the same compound, in data set [10], the AUC(0-inf) is 11.7 µM·h. For the same compound, the half-life in [11] was 21.9 h.

Turning to `COC(=O)CCC[C@@H]1[C@H]2CCCN3CCC[C@H](CN1C(=O)C(C)(C)C)[C@@H]23`, the IC50 in [1] was over 50 µM.

With `COc1cc(CNCCCC[C@@H]2[C@H]3CCCN4CCC[C@H](CN2C(=O)c2ccc(Cl)cc2)[C@@H]34)cc(OC)c1OC`, the IC50 in [1] is over 20 µM.

For the origin of these results see ChEMBL document CHEMBL3877332, “Synthesis, Biological Evaluation, and Autophagy Mechanism of 12N-Substituted Sophoridinamines as Novel Anticancer Agents” (ACS Med Chem Lett, 2017).
